Several values for one entry are separate records, joined by “and”; a condition that tells them apart may be missing. Identical values can stand only once. Square brackets hold non-standard residues; d marks the D form. Peptide text beside a SMILES is read from it. Orn(N5-OH,N5-Ac) = CC(=O)N(O)CCC[C@H](N)C(=O)O
Experiments:
L. monocytogenes EGD-e [1] = assay: Growth assay in BHI with 2,2'-bipyridyl; format: cell-based, Listeria monocytogenes
E. coli FhuA = settings: ref Newton et al., 2010; cited from earlier work
L. monocytogenes EGD-e [2] = assay: Iron nutrition tests on BHI agar with bipyridyl, EGD-e; format: cell-based, Listeria monocytogenes; settings: 50 uM Fc, EGD-e and all mutant strains
[3] = molecular target: listerial CM Fc transporter FhuDBGC; settings: ref Jin et al., 2005, cited from earlier work
L. monocytogenes EGD-e [4] = settings: aqueous buffers; ref Jin et al., 2005; cited from earlier work
L. monocytogenes EGD-e [5] = assay: [59Fe]-Hn uptake by cells, EGD-e; format: cell-based, Listeria monocytogenes; settings: for Km: read-out: Transport Km; for Km / Transport Vmax: 37°C
L. monocytogenes EGD-e [6] = assay: [59Fe]-Hn binding to whole cells, EGD-e; set-up: species or system Listeria monocytogenes; settings: strain EGD-e; for Kd: read-out: Binding Kd, MOPS-L, on ice
HupD-6H (Lmo2431) = HupD-6H (Lmo2431) (Listeria monocytogenes, UniProt Q8Y4K7); assay: Intrinsic Trp fluorescence quenching, ligand binding to purified 6H-HupD
[7] = test system: L. monocytogenes EGD-e Δhup (ΔhupDGC); assay: [59Fe]-Hn uptake by cells, Δhup; format: cell-based, Listeria monocytogenes
FhuD-6H (Lmo1959) = FhuD-6H (Lmo1959) (Listeria monocytogenes, UniProt Q8Y5U6); assay: Intrinsic Trp fluorescence quenching, ligand binding to purified 6H-FhuD
Lmo2185 (Hbp2) = molecular target: T1, Lmo2185 (Hbp2) (Listeria monocytogenes serovar 1/2a, UniProt Q7AP54); assay: Equilibrium [59Fe]-Hn filter binding to purified Lmo2185
T1 sequence (Q7AP54 29-569): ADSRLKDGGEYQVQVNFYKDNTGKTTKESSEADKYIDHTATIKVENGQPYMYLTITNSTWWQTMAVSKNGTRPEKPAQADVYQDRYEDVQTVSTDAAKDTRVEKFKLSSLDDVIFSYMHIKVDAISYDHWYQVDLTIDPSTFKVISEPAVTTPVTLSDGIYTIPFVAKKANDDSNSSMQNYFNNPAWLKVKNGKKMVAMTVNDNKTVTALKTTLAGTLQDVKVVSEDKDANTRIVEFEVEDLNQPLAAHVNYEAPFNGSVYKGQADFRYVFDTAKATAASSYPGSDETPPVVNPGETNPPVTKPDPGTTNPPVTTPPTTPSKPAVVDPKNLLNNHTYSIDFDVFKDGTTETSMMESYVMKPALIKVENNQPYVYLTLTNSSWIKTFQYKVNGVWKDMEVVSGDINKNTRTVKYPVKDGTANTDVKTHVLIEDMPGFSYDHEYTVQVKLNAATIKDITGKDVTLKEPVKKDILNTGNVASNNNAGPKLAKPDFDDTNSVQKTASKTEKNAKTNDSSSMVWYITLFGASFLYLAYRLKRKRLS
Outline: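 His-tagged Hbp2 expressed in E. coli BL21 (1 mM IPTG), purified on Co-NTA and Sephacryl S-100, stripped of Hn by boiling in 0.5% SDS and acetone precipitation, then renatured in TBS pH 8.0. Protein at 30.6 pmol/mL, refolded 1 h at RT, mixed with [59Fe]-Hn (DMSO) for 30 min on ice. Filtered on cellulose acetate and gamma-counted. Triplicates, protein-free background subtracted, KD from bound-vs-total fit.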

[8] = test system: L. monocytogenes EGD-e ΔsrtAB; assay: [59Fe]-Hn binding to whole cells, ΔsrtAB; set-up: species or system Listeria monocytogenes; settings: strain ΔsrtAB
Outline: (§1)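 Bacteria were grown overnight in BHI at 37°C, then passaged twice (1%) in iron-deficient MOPS-L to OD600 0.6–0.8. Cells were exposed on ice for 1 min to [59Fe]-Hn (DMSO stock diluted in ice-cold MOPS-L). They were filtered (0.45 µm), washed with 50 mM Tris-HCl pH 9.0 plus 0.05% Tween-20, and gamma-counted. Filter-only counts were subtracted. Triplicates were fitted to a one-site-plus-background model for KD and capacity (pmol/10^9 cells).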

[9] = test system: L. monocytogenes EGD-e ΔsrtB; assay: [59Fe]-Hn binding to whole cells, ΔsrtB; set-up: species or system Listeria monocytogenes
[10] = test system: L. monocytogenes EGD-e ΔsrtAB; assay: [59Fe]-Hn uptake by cells, ΔsrtAB; format: cell-based, Listeria monocytogenes; settings: strain ΔsrtAB
Outline: (§2)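 Cultures from overnight BHI (37°C) were passaged 1% into MOPS-L to stationary phase, then again to OD600 0.8–1. Cells were added to 37°C MOPS containing varying [59Fe]-Hn, filtered at 5 s and 1 min, washed with ice-cold 50 mM Tris, 0.05% Tween-20, pH 9, and gamma-counted. The 5 s counts were subtracted from 1 min counts to give rate. Triplicates were fitted to enzyme kinetics for KM and Vmax.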

[11] = test system: L. monocytogenes EGD-e Δhup (ΔhupDGC); assay: [59Fe]-Hn binding to whole cells, Δhup; set-up: species or system Listeria monocytogenes
[12] = test system: L. monocytogenes EGD-e ΔsrtB; assay: [59Fe]-Hn uptake by cells, ΔsrtB; format: cell-based, Listeria monocytogenes; settings: strain ΔsrtB
Outline: as §2

[13] = test system: L. monocytogenes EGD-e ΔsrtA; assay: [59Fe]-Hn binding to whole cells, ΔsrtA; set-up: species or system Listeria monocytogenes; settings: strain ΔsrtA
Outline: as §1

[14] = test system: L. monocytogenes EGD-e Δlmo2185 (Δhbp2); assay: [59Fe]-Hn binding to whole cells, Δlmo2185; set-up: species or system Listeria monocytogenes
[15] = test system: L. monocytogenes EGD-e ΔsrtA; assay: [59Fe]-Hn uptake by cells, ΔsrtA; format: cell-based, Listeria monocytogenes; settings: strain ΔsrtA
Outline: as §2

With `c1ccc(-c2ccccn2)nc1` [BP, 2, 2’-bipyridyl] the “effect on growth in BHI” value (L. monocytogenes EGD-e [1]; 1 mM BP, wild type and mutant derivatives) was “inhibited growth”.
In the case of `CC(=O)N(O)CCC[C@@H]1NC(=O)CNC(=O)CNC(=O)CNC(=O)[C@H](CCCN(O)C(C)=O)NC(=O)[C@H](CCCN(O)C(C)=O)NC1=O.[Fe+3]` [Fc, ferrichrome] (cyclo(GGG[Orn(N5-OH,N5-Ac)][Orn(N5-OH,N5-Ac)][Orn(N5-OH,N5-Ac)])), the “Vmax of Fc transport, E. coli FhuA” value (E. coli FhuA) is given as 45 pMol/10^9 cells/min, the “utilization as iron source in nutrition test” value (L. monocytogenes EGD-e [2]) is given as “normally utilized” and the Kd ([3]; read-out: KD, listerial Fc acquisition, KD ≈ KM) is given as about 1 nM. The Km ([3]; read-out: KM, listerial Fc transport, KD ≈ KM) was about 1 nM and the “Vmax of Fc transport, FhuDBGC” value [3] was 22 pMol/10^9 cells/min.
For `C=CC1=C(C)c2cc3[nH]c(cc4nc(cc5[nH]c(cc1n2)c(C)c5C=C)C(C)=C4CCC(=O)O)c(CCC(=O)O)c3C.[Fe+3]` [Hn, haemin], the “concentration that stimulated growth in previous study” value (L. monocytogenes EGD-e [4]) is listed as 200 µM, the Km (L. monocytogenes EGD-e [5]; strain EGD-e) is listed as 1 nM and ~1 nM and the “Transport Vmax” value (L. monocytogenes EGD-e [5]; strain EGD-e) is listed as 23 pMol/10^9cells/min. The Kd (L. monocytogenes EGD-e [6]) was about 1 nM, the “effect on growth in BHI containing 1 mM BP” value (L. monocytogenes EGD-e [1]; 0.2 mM Hn added (printed), EGD-e) was “returned to its original growth rate” and the “fold higher affinity of 6H-HupD than the most avid LmoFhuD binding interaction” value (HupD-6H (Lmo2431); relative to FhuD-FxB) was 5 fold. The “Transport Vmax” value ([7]; strain Δhup) was 7 pMol/10^9cells/min and the “fold lower uptake rate than wild type” value ([7]; ΔhupDBGC strain vs EGD-e) was 3 fold.
For `C=CC1=C(C)c2cc3[nH]c(cc4nc(cc5[nH]c(cc1n2)c(C)c5CCC(=O)O)C(CCC(=O)O)=C4C)c(C)c3C=C` [PPIX, protoporphyrin IX], the Kd (FhuD-6H (Lmo1959); Binding Kd FhuD-6H, intrinsic fluorescence quenching, 3–5 trials, Kd ± SD) was 276 ± 32 nM, the Kd (FhuD-6H (Lmo1959); KD for 6H-FhuD, fluorescence spectroscopy) was 300 nM and the Kd (HupD-6H (Lmo2431)) was 1150 nM. The “fold lower affinity for LmoHupD than Hn” value (HupD-6H (Lmo2431); relative to Hn) was 40 fold.
In the case of `C=CC1=C(C)c2cc3[n-]c(cc4nc(cc5[n-]c(cc1n2)c(C)c5CCC(=O)O)C(CCC(=O)O)=C4C)c(C)c3C=C.[59Fe+3]` [[^59Fe]-Hn], the Kd (Lmo2185 (Hbp2)) is reported as 12 nM, the Km (L. monocytogenes EGD-e [5]; strain EGD-e) is reported as 1.2 ± 0.2 nM and the “Hup-dependent transport rate Vmax” value (L. monocytogenes EGD-e [5]; residual accumulation in Δhup subtracted from wild-type, estimate) is reported as 14 pMol/10^9 cells/min. The “Vmax of uptake (text, unit without /min)” value (L. monocytogenes EGD-e [5]; strain EGD-e) was 23 pMol/10^9 cells, the “Transport Vmax” value (L. monocytogenes EGD-e [5]; strain EGD-e) was 22.2 ± 0.9 pMol/10^9cells/min and the Kd ([8]; read-out: Binding Kd) was 5.1 ± 3 nM. For the same compound, the “Binding Cap.” value [8] was 9 pMol/10^9cells and 9 ± 1.5 pMol/10^9cells, the Kd (L. monocytogenes EGD-e [6]) was 2 nM and 2.4 nM and the “Binding Cap.” value (L. monocytogenes EGD-e [6]) was 130 pMol/10^9cells and 129.5 ± 5.6 pMol/10^9cells. The Kd ([9]; read-out: Binding Kd, strain ΔsrtB) was 9.9 ± 1.3 nM, the “Binding Cap.” value ([9]; strain ΔsrtB) was 19 pMol/10^9cells and 18.7 ± 0.9 pMol/10^9cells and the “decrease of binding capacity” value ([9]; ΔsrtB vs EGD-e, nanomolar range) was 80%. The Km ([10]; read-out: Transport Km) was 15.1 ± 6.4 nM, the “Transport Vmax” value [10] was 5.6 ±1.3 pMol/10^9cells/min and the Kd ([11]; read-out: Binding Kd, strain Δhup) was 2.5 ± 0.45 nM. For the same compound, the “Binding Cap.” value ([11]; strain Δhup) was 105 pMol/10^9cells and 105 ± 4.2 pMol/10^9cells, the “decrease of binding capacity” value ([11]; Δhup vs EGD-e) was ~ 20% and 20% and the Km ([12]; read-out: Transport Km) was 7.1 ± 7.5 nM. For the same compound, the “Transport Vmax” value [12] was 3.5 ± 1.6 pMol/10^9cells/min, the Kd ([13]; read-out: Binding Kd) was 2.3 ± 0.16 nM and the “Binding Cap.” value [13] was 130 pMol/10^9cells and 129 ± 1.9 pMol/10^9cells. The Kd ([14]; read-out: Binding Kd, strain Δlmo2185 (Δhbp2)) was 11.4 ± 2.6 nM, the “Binding Cap.” value ([14]; strain Δlmo2185 (Δhbp2)) was 30.1 ± 2.9 pMol/10^9cells and the “decrease of binding capacity” value ([14]; Δhbp2 vs EGD-e, nanomolar range) was 80%. For the same compound, the Km ([7]; read-out: Transport Km, strain Δhup) was 1.1 ± 0.2 nM, the “Transport Vmax” value ([7]; strain Δhup) was 7.5 pMol/10^9cells/min and 7.5 ± 0.3 pMol/10^9cells/min and the “Vmax as percent of the wild type rate” value ([7]; ΔhupDGC vs EGD-e) was 27%. For the same compound, the Km ([15]; read-out: Transport Km) was 1.4 ± 0.2 nM and the “Transport Vmax” value [15] was 23.1 ± 0.6 pMol/10^9cells/min.
